# Screening results: PubChem, Johns Hopkins Ion Channel Center
# KCNQ1 act: potentiates or activates the human KCNQ1 potassium channel | P51787 | AID 2648 | CHO-K1 KCNQ1, thallium flux FluxOR fluorescence; active compounds read high | 0.35% of 310,000 active | B-score at 10 µM;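 active means fluorescence ratio B-score, a plate-corrected score, at least three library SD, with initial intensity B-score within 5 SD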
#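 Schedule – 37 °C overnight plating, 90-min dark dye load, 20-min compound pretreatment · System – stable KCNQ1 CHO-K1 line · Probe or stimulus – thallium- and potassium-containing depolarizing buffer · Measured by – kinetic FluxOR fluorescence, 10 s baseline plus 110 s post-stimulus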
# hERG protect: shields human hERG channel from block by proarrhythmic agents. Q12809. CHO-hERG, FluxOR thallium flux, dofetilide IC70 present. activation (rescue from dofetilide block), less the hit threshold, % at 10 µM. 0.51% of 310,000 active;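 active means activation above the mean of controls blocked by dofetilide plus 5 SD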;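 further: thallium influx through hERG after potassium depolarization seen as dye fluorescence rise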
# KCNQ1 block: inhibitors of human KCNQ1 potassium channel; B-score at 10 µM; CHO-K1 KCNQ1, FluxOR thallium flux fluorescence; active compounds read high; 1.3% of 310,000 active;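 active means compounds whose thallium flux B-score, printed positive for inhibition, exceeds three library SD while starting fluorescence stays within three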;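 further: channel opened by potassium depolarization with thallium stimulus after 20 min compound exposure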
# KCNK9 block: inhibitors of human KCNK9 two-pore domain potassium channel. B-score at 10 µM. 1.2% of 310,000 active. Q9NPC2. HEK293 KCNK9, FluxOR thallium flux fluorescence; active compounds read low;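 active means ratio B-score over 3 SD below the library mean, with starting fluorescence within 5 SD of its mean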;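 further: negative B-score means less thallium flux so channel inhibition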
# KCNK3 inh: human KCNK3 channel inhibition, primary screen | CHO-KCNK3 thallium flux, FluxOR fluorescence; active compounds read low | B-score at 10 µM | 0.84% of 340,000 active;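 active means B-score under library mean minus 4 SD, starting fluorescence ratio at most library mean plus 5 SD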;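 further: more negative B-score means stronger inhibition of thallium flux through KCNK3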
# KCNQ1 inh valid: reconfirmed blocker of the human KCNQ1 potassium channel | inhibition, % at 10 µM | 93% of 1,600 active | KCNQ1 cell line, FluxOR thallium flux fluorescence | shares compounds with KCNQ1 block;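 active means primary screen active, with duplicate mean exceeding buffer control mean plus 3 SD of buffer wells, cut at about 28% in these data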;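 further: 0% = buffer control ratio and 100% = XE991 inhibitor control ratio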
# CHO Tl flux: counter-screen for KCNQ1 inhibitors: effect in parental CHO cells; fluorescence ratio (Tl flux) at 10 µM; parental CHO-K1, FluxOR thallium flux fluorescence ratio; active compounds read low; zero means no signal rise above baseline; 21% of 1,600 active; shares compounds with KCNQ1 block;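 active means mean of duplicate thallium-flux fluorescence ratios in parental host cells more than 5 SD below the buffer control mean, cut at about 0.38 in these data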;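 further: ratio is peak minus minimum fluorescence divided by baseline fluorescence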
# KCNQ1 ephys val: blocks human KCNQ1 current in automated patch clamp; shares compounds with KCNQ1 block; KCNQ1-CHO cells; calls only at 10 µM; 20% of 490 active; AID 624120;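 active means KCNQ1 current drop exceeding 3 SD of negative control wells, seen in both duplicate runs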;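 further: steady state current during a 2 s step from -80 to +40 mV; negative values mean current inhibition and positive values mean potentiation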
# KCNQ2 spec: KCNQ1 inhibitor that also blocks rat KCNQ2 channel; shares compounds with KCNQ1 block; KCNQ2 cells, FluxOR thallium flux fluorescence; inhibition, % at 10 µM; 71% of 1,600 active;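 active means mean percent inhibition of the KCNQ2 thallium signal more than 5 SD above the buffer-only control wells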;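 further: KCNQ2 expressed in CHO cells; 0% = buffer control wells and 100% = XE-991 inhibitor control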
# Target sequence (O88943 whole entry, looked up): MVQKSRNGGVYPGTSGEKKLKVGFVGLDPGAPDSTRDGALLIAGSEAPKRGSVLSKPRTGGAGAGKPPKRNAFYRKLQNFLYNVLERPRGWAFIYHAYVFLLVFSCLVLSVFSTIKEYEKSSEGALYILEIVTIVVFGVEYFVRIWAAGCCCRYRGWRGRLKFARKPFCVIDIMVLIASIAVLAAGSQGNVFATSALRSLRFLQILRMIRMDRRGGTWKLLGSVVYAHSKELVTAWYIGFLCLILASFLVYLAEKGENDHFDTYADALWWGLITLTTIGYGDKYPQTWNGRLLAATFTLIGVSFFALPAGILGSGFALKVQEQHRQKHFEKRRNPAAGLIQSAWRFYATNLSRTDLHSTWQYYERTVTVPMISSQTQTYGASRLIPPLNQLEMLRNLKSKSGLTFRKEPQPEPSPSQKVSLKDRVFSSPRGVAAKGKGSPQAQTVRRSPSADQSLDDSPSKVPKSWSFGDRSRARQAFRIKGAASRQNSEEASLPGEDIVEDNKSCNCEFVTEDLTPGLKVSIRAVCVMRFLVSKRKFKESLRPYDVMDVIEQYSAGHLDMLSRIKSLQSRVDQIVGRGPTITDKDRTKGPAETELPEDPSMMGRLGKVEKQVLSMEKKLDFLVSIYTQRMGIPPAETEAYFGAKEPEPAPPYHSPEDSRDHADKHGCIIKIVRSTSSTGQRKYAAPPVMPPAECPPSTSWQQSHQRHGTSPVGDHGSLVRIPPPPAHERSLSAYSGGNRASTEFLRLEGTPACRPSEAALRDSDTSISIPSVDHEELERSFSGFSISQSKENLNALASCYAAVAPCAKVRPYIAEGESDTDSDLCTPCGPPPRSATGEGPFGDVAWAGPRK
# KCNQ1-KCNE1 inh: KCNQ1 inhibitor that also blocks human KCNQ1/KCNE1 channel. shares compounds with KCNQ1 block. KCNQ1/KCNE1 cells, FluxOR thallium flux fluorescence. inhibition, % at 10 µM. 77% of 1,600 active;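 active means mean percent inhibition of duplicate wells above the buffer-only control mean plus 3 SD of those controls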;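 further: 0% = buffer only wells and 100% = XE-991 inhibitor control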
# The depositor's hits bear a star; i = inactive; nt = no result shown; + = active, no number. The list is not random: actives were taken first. Their share in the collection is about 3.1%.
SMILES,KCNQ1 act,hERG protect,KCNQ1 block,KCNK9 block,KCNK3 inh,KCNQ1 inh valid,CHO Tl flux,KCNQ2 spec,KCNQ1-KCNE1 inh,others
CN(C)C(CNC(=O)c1ccc2c(=O)n(-c3ccccc3F)c(=S)[nH]c2c1)Cc1ccccc1 (configuration not stated),i,-14,i,i,i,nt,nt,nt,nt,
CCCc1ccc(-c2ccc(-c3noc(-c4ccncc4)n3)cc2)nc1,i,-8,i,i,i,nt,nt,nt,nt,
CC(NC(=O)c1ccc(F)cc1)c1ccc2c(c1)CCCC2 (configuration not stated),i,0,i,i,i,nt,nt,nt,nt,
CCN(CC)Cc1cc(Nc2c3ccccc3nc3c4ccccc4n(C)c23)cc(CN(CC)CC)c1O,nt,nt,nt,nt,i,nt,nt,nt,nt,
Cc1ccc2cc(CN(CCN(C)C)C(=S)Nc3ccccc3)c(=O)[nH]c2c1C,i,12*,7*,i,i,56*,0.51,i,86%*,
COC(=O)c1csc2c(C(F)(F)F)cc(N3CCN(C(=O)Nc4ccccc4)CC3)nc12,i,-6,i,i,i,nt,nt,nt,nt,
O=C(CCc1ccccc1)c1c(O)cc(O)cc1O,i,-38,10*,i,i,123*,0.37*,102%*,177%*,
CCN(CC)c1ccc(Nc2nc(N3CCOCC3)c3ccccc3n2)cc1,i,-14,8*,i,i,112*,0.4,117%*,100%*,KCNQ1 ephys val=i
CCOC(=O)C1=C(C)N=c2s/c(=C\c3ccc(O)c([N+](=O)[O-])c3)c(=O)n2C1c1ccccc1OC (configuration not stated),i,-3,18*,i,i,144*,0.3*,109%*,+,
N#CC1=C(N)NC(SCc2ccc(Cl)cc2)=C(C#N)C12CCCCC2,i,-18,16*,i,i,151*,0.38*,121%*,185%*,
Cc1ccc(-c2csc(=Nc3cccnc3)n2CCCn2ccnc2)cc1C,i,-17,12*,i,i,42*,0.45,80%*,i,
CCCN(CCC)CC(=O)Nc1cccc2c1OCO2,i,-5,i,i,i,nt,nt,nt,nt,
CN(CC(=O)Nc1cccc(F)c1)C(=O)c1cn(-c2ccccc2)nc1-c1ccccc1,i,-19,8*,i,i,74*,0.42,74%*,93%*,
O=S(=O)(c1ccccc1)c1nc(Nc2cccc(O)c2)sc1Cl,i,-34,7*,i,i,94*,0.38,78%*,44%*,KCNQ1 ephys val=i
COc1ccc(OCCSc2ncccn2)cc1,i,-7,i,i,i,nt,nt,nt,nt,
Cc1cccc(NS(=O)(=O)c2cccc(C(=O)NCCCN3CCOCC3)c2)c1,i,-7,i,i,i,nt,nt,nt,nt,
O=c1c2ccccc2n(Cc2cccc(F)c2)c(=O)n1C1CCCC1,i,-5,9*,-7.7*,-12*,95*,0.39,92%*,84%*,KCNQ1 ephys val=i
CCOC(=O)C1=C(C)NC(=O)NC1c1c(C)nn(-c2ccccc2)c1Cl (configuration not stated),i,-7,i,i,i,nt,nt,nt,nt,
CCCCSc1nnc(-c2ccc(C)cc2)c2ccccc12,i,-22,11*,-7.1*,i,154*,0.43,103%*,175%*,KCNQ1 ephys val=i
CC1=CC(C)(C)N=C(Nc2nc(C)c3cc(C)cc(C)c3n2)N1,i,-24,6*,i,i,79*,0.51,70%*,59%*,
COc1ccc(OC)c(-c2nc(C(=O)NCC3CCCO3)cc3c2[nH]c2ccccc23)c1 (configuration not stated),i,-14,i,i,i,nt,nt,nt,nt,
COc1cc(Cl)ccc1OCc1cc(C(=O)NCCCN2CCCC2=O)no1,i,-11,i,i,i,nt,nt,nt,nt,
O=C(NC1CCCCC1)C(c1ccncc1)N(Cc1ccc2c(c1)OCO2)C(=O)c1cnsn1 (configuration not stated),i,-7,7*,i,i,65*,0.44,i,72%*,
CCc1ccc(N(CC(=O)Nc2nc3ccc(C)cc3s2)S(=O)(=O)c2c(C)noc2C)cc1,i,-5,9*,i,i,71*,0.42,73%*,138%*,
O=S(=O)(Nc1ccc(-n2cccc2)cc1)c1ccc(Cl)c(Cl)c1,i,-13,10*,i,i,106*,0.42,117%*,162%*,KCNQ1 ephys val=i
SMILES,KCNQ1 act,hERG protect,KCNQ1 block,KCNK9 block,KCNK3 inh,KCNQ1 inh valid,CHO Tl flux,KCNQ2 spec,KCNQ1-KCNE1 inh,others
CCOC(=O)c1ccc(N2CCN(c3ccccc3F)CC2)c(NC(=O)Nc2cccc(OC)c2)c1,i,-13,7*,i,i,89*,0.43,83%*,156%*,KCNQ1 ephys val=i
Nn1c(=S)[nH]c2sc3c(c2c1=O)CCCC3,i,-3,i,i,i,nt,nt,nt,nt,
COc1ccc(-c2[nH]c(-c3ccc(C(=O)O)cc3)nc2-c2ccccc2)cc1,i,-10,i,i,i,nt,nt,nt,nt,
CCOC(=O)C1=C(C)N=c2s/c(=C/c3ccc(OCC(=O)O)cc3)c(=O)n2C1c1ccc(OC)cc1OC (configuration not stated),i,-7,6*,i,i,nt,nt,nt,nt,
COc1cc(/C=C(\NC(C)=O)C(=O)N2CCCCC2)ccc1OC(C)=O,i,-5,i,i,i,nt,nt,nt,nt,
CC(C)C[C@@H](CN)NC(=O)c1nc[nH]c1C(=O)N[C@@H](C)C(=O)CNC[C@H](C)NC(=O)c1nc[nH]c1C(=O)N[C@@H](CC(=O)O)C(=O)O,nt,nt,nt,nt,i,nt,nt,nt,nt,
O=C(/C=C/c1ccccc1)NC(=S)Nc1ccc(N2CCOCC2)c(Cl)c1,i,-11,i,i,i,nt,nt,nt,nt,
COc1ccc(Nc2nc(N3CCCCC3)nc3ccccc23)c(OC)c1,i,-17,12*,i,i,98*,0.43,90%*,94%*,KCNQ1 ephys val=i
CCCCCCCCOC(=O)c1nc(Cl)c(Cl)c(N)c1Cl,i,-9,7*,i,i,101*,0.46,65%*,126%*,KCNQ1 ephys val=i
CC1(C)CC(=O)N(c2cc(Cl)cc(Cl)c2)C(=O)C1,i,-5,i,i,i,nt,nt,nt,nt,
